Key:
[1] = biological target: Sodium-dependent dopamine transporter (Rattus norvegicus, UniProt P23977); experiment: In vitro inhibition of [3H]WIN-35 428 binding to dopamine transporter on rat striatal membranes.; format: cell membranes, Membrane
Outline: (§1)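 Compounds dissolved in 10% DMSO. Incubation ended by filtration, and filter-bound radioactivity was counted by liquid scintillation at about 35% efficiency for 3H. IC50 values were determined. Mean ± SEM of three independent experiments, each in triplicate.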

[2] = biological target: Sodium-dependent serotonin transporter (Rattus norvegicus, UniProt P31652); experiment: In vitro inhibition of [3H]citalopram binding to serotonin transporter on rat striatal membranes.; format: cell membranes, Membrane; outline: as §1
[3] = biological target: Monoamine transporters; serotonin & dopamine (Rattus norvegicus) (UniProt P31652+P23977); experiment: Ratio of inhibitory activity against Serotonin Transporter compared to Dopamine Transporter; format: protein assay
Outline: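 Selectivity is expressed as SERT/DAT, the ratio of binding values from rat striatal membranes. SERT was labelled with [3H]citalopram and DAT with [3H]WIN 35,428. Binding was ended by filtration and counted by scintillation. Values come from three independent experiments, each run in triplicate.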

Sequence of Sodium-dependent serotonin transporter (P31652 whole entry): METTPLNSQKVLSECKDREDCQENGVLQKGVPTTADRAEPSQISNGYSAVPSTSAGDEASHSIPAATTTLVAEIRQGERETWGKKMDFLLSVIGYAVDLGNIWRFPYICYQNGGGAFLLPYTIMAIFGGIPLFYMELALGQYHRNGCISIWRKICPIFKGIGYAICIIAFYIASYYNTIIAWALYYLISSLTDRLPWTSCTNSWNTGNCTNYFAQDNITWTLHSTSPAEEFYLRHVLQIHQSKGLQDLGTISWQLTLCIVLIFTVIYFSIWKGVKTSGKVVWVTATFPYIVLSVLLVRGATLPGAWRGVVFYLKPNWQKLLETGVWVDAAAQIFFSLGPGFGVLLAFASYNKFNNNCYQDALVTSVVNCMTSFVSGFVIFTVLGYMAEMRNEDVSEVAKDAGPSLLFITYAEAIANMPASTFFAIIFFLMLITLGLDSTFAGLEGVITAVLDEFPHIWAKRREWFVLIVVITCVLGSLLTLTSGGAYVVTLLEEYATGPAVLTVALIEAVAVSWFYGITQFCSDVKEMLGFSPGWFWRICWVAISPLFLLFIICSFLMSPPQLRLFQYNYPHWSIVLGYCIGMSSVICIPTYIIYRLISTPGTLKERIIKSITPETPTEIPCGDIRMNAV
Sequence of Monoamine transporters; serotonin & dopamine (Rattus norvegicus) (P23977 whole entry, looked up): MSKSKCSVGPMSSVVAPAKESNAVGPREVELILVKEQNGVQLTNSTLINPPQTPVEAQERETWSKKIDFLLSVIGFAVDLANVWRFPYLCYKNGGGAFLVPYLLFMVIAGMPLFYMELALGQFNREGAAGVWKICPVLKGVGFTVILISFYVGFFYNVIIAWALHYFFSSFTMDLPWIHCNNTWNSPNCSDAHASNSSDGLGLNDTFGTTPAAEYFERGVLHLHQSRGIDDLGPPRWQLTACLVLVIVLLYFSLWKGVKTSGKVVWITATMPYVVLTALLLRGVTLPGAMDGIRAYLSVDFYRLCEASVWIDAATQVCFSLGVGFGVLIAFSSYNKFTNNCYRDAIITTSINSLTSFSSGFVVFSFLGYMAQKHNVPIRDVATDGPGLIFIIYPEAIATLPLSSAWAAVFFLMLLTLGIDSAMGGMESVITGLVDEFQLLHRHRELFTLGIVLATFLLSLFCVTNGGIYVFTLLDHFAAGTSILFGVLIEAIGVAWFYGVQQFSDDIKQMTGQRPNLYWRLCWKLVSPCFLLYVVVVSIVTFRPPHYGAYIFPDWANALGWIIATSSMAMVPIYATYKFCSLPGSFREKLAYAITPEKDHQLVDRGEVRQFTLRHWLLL
Sequence of Monoamine transporters; serotonin & dopamine (Rattus norvegicus) (P31652 whole entry, looked up): as the sequence (P31652 whole entry) above
Sequence of Sodium-dependent dopamine transporter (P23977 whole entry): as the sequence (P23977 whole entry, looked up) above

Compound: Fc1ccc(CN2CCC(CCOC(c3ccccc3)c3ccc(F)cc3)CC2)cc1 (stereo unspecified)
- IC50 [1]: 0.014 µM
- IC50 [2]: 1.26 µM
- Ratio [3]: 89

Compound: c1ccc(CN2CCC(CCOC(c3ccccc3)c3ccccc3)CC2)cc1
- Ratio [3]: 49

Compound: Clc1ccc(CN2CCC(CCOC(c3ccccc3)c3ccccc3)CC2)cc1Cl
- IC50 [1]: 0.0857 µM
- IC50 [2]: 2.88 µM
- Ratio [3]: 33.6

Compound: c1ccc(CN2CCC(CCOC(c3ccccc3)c3cccs3)CC2)cc1 (stereo unspecified)
- IC50 [1]: 0.0272 µM
- IC50 [2]: 0.741 µM
- Ratio [3]: 27

Compound: Fc1ccc(CN2CCC(CCOC(c3ccccc3)c3cccs3)CC2)cc1 (stereo unspecified)
- IC50 [1]: 0.0138 µM
- IC50 [2]: 1.39 µM
- Ratio [3]: 100

Compound: Clc1ccc(CN2CCC(CCOC(c3ccccc3)c3ccccc3)CC2)cc1
- IC50 [1]: 0.0247 µM
- IC50 [2]: 1.61 µM
- Ratio [3]: 65.1

Compound: Nc1ccc(CN2CCC(CCOC(c3ccccc3)c3ccccc3)CC2)cc1
- IC50 [1]: 0.101 µM
- IC50 [2]: 1.57 µM
- Ratio [3]: 15.6

Compound: c1ccc(C(OCCC2CCN(Cc3cccs3)CC2)c2ccccc2)cc1
- IC50 [1]: 0.0593 µM
- IC50 [2]: 1.25 µM
- Ratio [3]: 21

Compound: Cc1ccc(CN2CCC(CCOC(c3ccccc3)c3ccccc3)CC2)cc1
- IC50 [1]: 0.023 µM
- IC50 [2]: 1.39 µM
- Ratio [3]: 60.4

Compound: Brc1ccc(CN2CCC(CCOC(c3ccccc3)c3ccccc3)CC2)cc1
- IC50 [1]: 0.0311 µM
- IC50 [2]: 1.49 µM
- Ratio [3]: 48

Compound: Fc1ccc(CN2CCC(CCOC(c3ccccc3)c3ccccc3)CC2)cc1Cl
- IC50 [1]: 0.0282 µM
- IC50 [2]: 2.53 µM
- Ratio [3]: 90

Compound: O=[N+]([O-])c1ccc(CN2CCC(CCOC(c3ccccc3)c3ccccc3)CC2)cc1
- IC50 [1]: 0.0164 µM
- IC50 [2]: 1.77 µM
- Ratio [3]: 108

Compound: COc1ccc(CN2CCC(CCOC(c3ccccc3)c3ccccc3)CC2)cc1
- IC50 [1]: 0.0278 µM
- IC50 [2]: 1.24 µM
- Ratio [3]: 45

Compound: c1ccc(C(OCCC2CCN(Cc3cc4ccccc4s3)CC2)c2ccccc2)cc1
- IC50 [1]: 0.172 µM
- IC50 [2]: 1.54 µM
- Ratio [3]: 8.9

Compound: c1ccc(C(OCCC2CCN(Cc3cccnc3)CC2)c2ccccc2)cc1
- IC50 [1]: 0.0486 µM
- IC50 [2]: 0.68 µM
- Ratio [3]: 13.9

Compound: Fc1ccc(CN2CCC(CCOC(c3ccccc3)c3ccc(Cl)cc3)CC2)cc1 (stereo unspecified)
- IC50 [1]: 0.0524 µM
- IC50 [2]: 1.81 µM
- Ratio [3]: 34.4

Compound: Fc1ccc(CN2CCC(CCOC(c3ccccc3)c3ccccc3)CC2)cc1
- IC50 [2]: 1.92 µM
- Ratio [3]: 112

Compound: c1ccc(C(OCCC2CCN(Cc3cccnc3)CC2)c2cccs2)cc1 (stereo unspecified)
- IC50 [1]: 0.0583 µM
- IC50 [2]: 0.927 µM
- Ratio [3]: 15.9

— ChEMBL document CHEMBL1130016 (J Med Chem, 1997)
